Compound activity: PubChem, Sanford-Burnham Center for Chemical Genomics
Most compounds without a hit are left out; they make up all but 1.8% or so of the library.
Jurkat NFkB inh – inhibitors of the PMA/ionomycin-induced NF-kB reporter in Jurkat cells | inhibition, % at 4 µM | 0.53% of 330,000 active | PMA/ionomycin-induced NF-kB luciferase reporter, luminescence; in the data active means inhibition above about 50%
XBP1 UPR activ – adaptive UPR (XBP1) activation; activation, % at 20 µM; CHO-XBP1 luciferase reporter, IRE1-XBP1 UPR activation, luminescence; percent of tunicamycin response, DMSO as zero; 0.33% of 330,000 active;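 active means versus positive control, 20 µM dose yields 30% or more activation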;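 further: 100% = tunicamycin at 10 µg/mL and 0% = DMSO only wells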
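Material: CHO cell line with stable XBP1 luciferase reporter; schedule: 16-18 h cell attachment at 37 °C, then 6 h compound exposure; signal: glow luminescence from Steady-Glo reagent; medium: serum-containing F12 medium, 10% FBS; benchmarks: tunicamycin 10 µg/mL and vehicle-only wells; read-out: percent activation relative to tunicamycin reference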
697 NFkB inh – lowers PMA/ionomycin-induced NF-kB signal in 697 B cells; 697 B-cell NF-kB luciferase reporter, 16 h; 0.33% of 330,000 active; AID 435022; inhibition, % at 4 µM; in the data active means inhibition above about 35%
UPR CHOP act – apoptotic UPR (CHOP) activation. activation, % at 10 µM. CHO-CHOP luciferase reporter, luminescence; percent of tunicamycin response over DMSO baseline. 0.34% of 330,000 active;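 active means at 10 µM dose, activation of 40% or more, normalized to positive control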;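 further: 100% = tunicamycin at 10 µg/mL and 0% = DMSO alone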
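Test system: CHO CHOP reporter cells. Input: 500 CHO-CHOP cells per well. Medium: F12 with 10% FBS. Technique: luciferase luminescence. Measure: percent activation relative to tunicamycin control. Dosing: 10 µM compound, 0.5% DMSO. Timing: 16-18 h cell attachment, then 6 h compound exposure, 37 °C.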
CRFBP-R2 block – antagonists of CRF-binding protein/CRF-R2 receptor complex | HEK293 CRF-R2/CRF-BP, CRF-induced calcium fluorescence | inhibition, % at 11.8 µM | 0.59% of 350,000 active | AID 588475;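 active means inhibition of the ligand-induced calcium signal above about 50% at the single tested concentration, limit read from the data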
Jurkat NFkB conf – lowers PMA/ionomycin-induced NF-kB signal in Jurkat cells | shares compounds with Jurkat NFkB inh | Jurkat NF-kB luciferase, 16 h | inhibition, % at 4 µM | 27% of 2,700 active | AID 435020;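 active means inhibition reaching about 45% at 4 µM in either replicate, limit read from the data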;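 further: plate controls were PMA/ionomycin stimulated DMSO wells for no effect and unstimulated DMSO wells for full effect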
Active calls of the source: *; . = no result given.

SMILES | Jurkat NFkB inh | XBP1 UPR activ | 697 NFkB inh | UPR CHOP act | CRFBP-R2 block | Jurkat NFkB conf
CS(=O)(=O)c1nc(-c2ccc(F)cc2)cc(C(F)(F)F)n1 | . | . | . | . | -66.9 | .
O=C(Nc1ccc(Cl)c(S(=O)(=O)N2CCOCC2)c1)[C@@H]1CCCN1C(=O)c1cccs1 | -12.8 | -2.9 | 9.7 | -0.1 | 7.5 | .
O=C(N/N=C/c1ccccc1)c1[nH]c2ccc(Br)cc2c1-c1ccccc1 | 57.8* | 13.7 | 34.4 | 0.8 | -57.3 | 8.3
Cc1cccc(N2CCN(C(=O)c3cccc(N4CCCC4=O)c3)C(C)C2)c1 (centres undefined) | 55.8* | -3.1 | -14.4 | -0.8 | -2.3 | 16.9
Nc1ccc2c(c1)C(=O)c1ccccc1-2 | -21.4 | 3.8 | 18.9 | 1.9 | -14.8 | .
COc1ccc(CCNC(=O)CNCCc2ccc(F)cc2)cc1 | -37.2 | -1.4 | -22.4 | 1.9 | -3.6 | .
O=C(Nc1ccc(S(=O)(=O)N2CCCCC2)cc1)c1ccncc1 | -2.9 | 0.3 | -24.9 | -1.5 | -9.6 | .
Nc1nc(COC(=O)C2CC(=O)N(CCc3ccccc3)C2)nc(Nc2ccccc2)n1 (centres undefined) | -4.2 | 2.4 | 5.7 | 0.9 | 4.4 | .
CSc1ncnc2c1ncn2CCCN(C)Cc1ccco1 | . | . | . | . | -7.1 | .
Cc1ccc(NC(=O)CSc2nc(-c3ccco3)cc(C(F)(F)F)n2)cc1C | 71.1* | 1.5 | -45.4 | 1.0 | 7.2 | 49.3*
COc1ccc(-c2cc(-c3ccccc3O)[nH]n2)cc1OC | -155.8 | 8.8 | -146.8 | 3.6 | -1.4 | -86.5
COc1cc(OC)cc(C(=O)/C=C2\Sc3ccccc3N2C)c1 | -32.6 | -0.1 | -18.3 | 6.9 | -17.8 | .
CCOc1ccc(-c2[nH]ncc2-c2ccc(OC)c(OC)c2)c(O)c1 | 63.5* | -1.1 | -56.6 | -1.1 | 4.6 | 57.4*
Cc1cccc(OCCNC(=O)c2ccc(Cl)c(S(=O)(=O)NCc3cccnc3)c2)c1 | 66.2* | 0.9 | -27.6 | 1.3 | -7.1 | 39.6
Cc1ccc(N(Cc2cc3ccccc3[nH]c2=O)S(=O)(=O)c2ccccc2)cc1 | 84.9* | 0.6 | -17.2 | -0.9 | -61.6 | 15.6
COc1ccc(/C=C/c2c([N+](=O)[O-])c(=O)n(C)c(=O)n2C)c(OC)c1 | 4.5 | 2.0 | -2.9 | -0.4 | 19.4 | .
C=CCOc1ccc(CN(C)C(=O)c2ccc(CNS(=O)(=O)c3ccc(C)c(C)c3)cc2)cc1 | 4.0 | -1.2 | -21.5 | 3.7 | 7.3 | .
COC(=O)c1ccc(NC(=O)C(=O)c2cccn2C)cc1 | -169.8 | -7.6 | -121.5 | -1.3 | -3.4 | -105.4
Oc1ccc(/C=N/N(c2ccccc2)c2ccccc2)c(O)c1O | -11.6 | -6.6 | -1.4 | 4.8 | . | .
COCc1cc(C)nc(SCC(=O)Nc2cccc(C)c2C)c1C#N | 3.0 | -4.0 | -20.5 | 1.8 | 4.7 | .
CCN(CC)CCNC(=O)c1ccc2c(c1NCCO)C(=O)c1ccccc1C2=O | 86.2* | -7.1 | -35.0 | 5.5 | 23.1 | 47.1*
Cc1ccc(OCC(=O)N/N=C2/SCC(=O)N2Cc2ccccc2)cc1 | -3.9 | -0.8 | -10.6 | -1.7 | 33.9 | .
COC(=O)c1[nH]c2ccc(Br)cc2c1NC(=O)CN1CCN(C2CCCCC2)CC1 | 68.3* | 8.0 | -0.6 | 8.2 | -12.2 | 45.6*
CCOC(=O)C1=NN(c2ccc(F)cc2)C2=NC(C)=C(C(=O)OC)C(c3cccs3)N12 (centres undefined) | -1.4 | -2.5 | -8.2 | -0.2 | -17.1 | .
O=C1COc2ccc(C(=O)COC(=O)c3cc(S(=O)(=O)N4CCOCC4)ccc3F)cc2N1 | 2.5 | -4.0 | -8.6 | 4.7 | -19.3 | .
SMILES | Jurkat NFkB inh | XBP1 UPR activ | 697 NFkB inh | UPR CHOP act | CRFBP-R2 block | Jurkat NFkB conf
O=C1NC[C@H](Cc2ccccc2)N(CC2CCN(CCc3ccc(-c4ccccc4)cc3)CC2)C1=O | . | . | . | . | 2.8 | .
CN(C)c1ccc(/C=N/n2ncc3ccccc32)cc1 | -173.8 | -7.3 | -159.4 | -0.7 | -8.4 | -65.1
O=C(Nc1ccc2c(c1)OCO2)c1noc2c1CCCCC2 | -144.7 | -0.7 | -153.2 | 1.1 | -1.6 | .
O=C(N/N=C/c1cc(Br)ccc1OC(=O)c1ccc(Br)cc1)c1ccncc1 | 17.8 | -1.9 | 6.9 | -1.6 | -10.1 | .
CCCCc1ccc(NC(=O)C(=O)NCCN2CCN(Cc3ccc([N+](=O)[O-])cc3)CC2)cc1 | 51.4* | 5.6 | 17.3 | 4.4 | 7.3 | 59.4*
Cc1cccn2c(=O)c3cc(C(=O)NC4CCCC4)n(C)c3nc12 | 50.6* | 6.7 | -24.3 | 2.8 | -11.3 | 12.9
Cc1ccc(C)c(NC(=O)C(Sc2nc3ccccc3c(=O)n2CC(C)C)c2ccccc2)c1 (centres undefined) | 65.0* | -3.4 | -16.3 | 3.4 | -8.5 | 5.6
COC(=O)Nc1ccc(S(=O)(=O)N2CCCc3ccccc32)cc1 | 60.8* | 2.8 | -57.7 | -1.5 | 8.3 | 55.7*
Cc1nc2ccccc2c2oc(C(=O)NCCN3CCCCC3C)cc12 (centres undefined) | -8.8 | 1.9 | -5.6 | 0.5 | 7.4 | .
COc1ccc(CNC(=O)COC(=O)c2[nH]c(C)c(C(C)=O)c2C)cc1OC | -0.5 | -0.9 | 13.6 | -0.9 | -4.4 | .
CC(=O)c1cccc(NC(=S)NC(=O)c2ccc(C)cc2)c1 | -106.1 | 2.8 | -34.2 | 3.3 | -13.5 | .
CCOc1cc(-c2cc(-c3ccc(C)cc3)nc(N)c2C#N)ccc1O | 51.1* | 7.2 | -38.6 | 1.9 | -3.3 | 14.2
COc1cnc(-c2ccccn2)nc1N(C)c1ccccc1 | -26.0 | 10.9 | -36.2 | 15.6 | 1.0 | .
C=CCNc1ncnc2c1cnn2-c1ccc(Cl)cc1 | -157.3 | 7.7 | -223.1 | 2.0 | -1.8 | -142.8
Cn1cc(C(=O)NCc2ccc(Cl)cc2)c(=O)c2cc(S(=O)(=O)N3CCOCC3)ccc21 | 21.9 | -2.8 | -10.9 | 1.7 | -13.4 | .
Cc1ccc2[nH]c(-c3cccc(F)c3)cc(=O)c2c1 | 52.3* | 11.1 | -68.1 | 4.2 | 1.7 | 45.4
Cc1noc(C)c1COc1ccc(CC(=O)NCc2ccccc2)cc1 | 61.7* | -1.5 | -57.9 | 2.5 | 18.6 | 47.5
O=C(CSc1nc(-c2ccco2)cc(C(F)(F)F)n1)Nc1ccc2c(c1)CCC2 | 61.0* | 3.6 | 7.7 | 3.5 | -1.0 | 23.6
COc1ccc(Cl)cc1NC(=O)CN(C)CC(=O)Nc1ccccc1N1CCOCC1 | 63.2* | -1.1 | -28.2 | -1.0 | 0.6 | 43.4
O=C(COc1ccc(Br)cc1)N/N=C1\SCC(=O)N1c1ccc(F)cc1 | 99.2* | -1.4 | -9.1 | 1.1 | 0.7 | 14.8
COc1ccc(-c2nn(-c3ccccc3)cc2C(=O)NC2CC2)cc1 | -3.8 | -1.5 | 11.4 | 1.6 | 0.6 | .
CN(Cc1ccccc1)C1=CC(=[N+]2CCCC2)CC(C)(C)C1 | 61.9* | 1.6 | 19.3 | -1.4 | -4.3 | 59.1*
Cc1nnc(SCC(=O)Nc2nsc(-c3ccc(C(C)(C)C)cc3)n2)s1 | -153.2 | 3.4 | -136.4 | 4.7 | -16.4 | -81.6
O=C(/C=C/Nc1ccc(F)cc1F)c1ccco1 | -64.0 | -7.0 | -153.5 | -1.6 | 11.7 | .
CC(=O)c1cccc(NC(=O)CCCOc2ccc(C)cc2)c1 | 0.8 | -1.9 | 10.7 | -2.5 | 19.2 | .
